ChEMBL document CHEMBL3243960
Calls of active or inactive are those of the source. No cut-off for these calls is given here.

Assays:
[1] = biological target: T1, Asparagine synthetase [glutamine-hydrolyzing] (Rattus norvegicus) (UniProt P49088); test: Inhibition of asparagine synthetase isolated from rat bearing Novikoff hepatoma cells using [14C]-L-aspartic acid as substrate at 2 mM incubated 15 mins prior to substrate addition measured after 30 mins
T1 sequence (whole entry): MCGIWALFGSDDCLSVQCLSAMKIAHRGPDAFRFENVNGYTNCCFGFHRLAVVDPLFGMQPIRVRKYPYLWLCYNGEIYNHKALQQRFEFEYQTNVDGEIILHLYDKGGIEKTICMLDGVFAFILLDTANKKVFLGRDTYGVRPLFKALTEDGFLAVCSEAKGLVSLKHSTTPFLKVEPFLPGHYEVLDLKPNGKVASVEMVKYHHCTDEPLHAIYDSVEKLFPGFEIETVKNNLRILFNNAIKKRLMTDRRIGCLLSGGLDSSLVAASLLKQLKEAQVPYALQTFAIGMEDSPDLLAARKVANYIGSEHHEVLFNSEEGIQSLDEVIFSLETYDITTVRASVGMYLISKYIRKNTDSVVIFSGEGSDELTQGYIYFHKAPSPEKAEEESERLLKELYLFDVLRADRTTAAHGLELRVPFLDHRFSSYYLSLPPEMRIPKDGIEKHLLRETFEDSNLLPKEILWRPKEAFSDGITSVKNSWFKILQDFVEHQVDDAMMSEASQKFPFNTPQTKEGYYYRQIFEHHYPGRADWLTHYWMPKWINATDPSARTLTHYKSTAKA
Summary of the method: (§1)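 ASase partially purified from excised rat Novikoff hepatoma (specific activity 0.51 μmol asparagine/mg protein/30 min). Enzyme and inhibitor were preincubated with 100 μmol Tris at pH 8.0 for 15 min at 37 °C. L-glutamine (20.0 μmol), L-aspartic acid (2.0 μmol) and L-aspartic acid-¹⁴C (2×10⁶ dpm) were then added and incubated 30 min at 37 °C. Isolated L-asparagine-¹⁴C was counted by scintillation. Percent inhibition came from duplicates on three separate days with fresh inhibitor solutions.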

[2] = biological target: T2, Asparagine synthetase [glutamine-hydrolyzing] (Mus musculus) (UniProt Q61024); test: Inhibition of asparagine synthetase in mouse L5178Y/AR cells at 10 mM; type: cell-based
T2 sequence (whole entry): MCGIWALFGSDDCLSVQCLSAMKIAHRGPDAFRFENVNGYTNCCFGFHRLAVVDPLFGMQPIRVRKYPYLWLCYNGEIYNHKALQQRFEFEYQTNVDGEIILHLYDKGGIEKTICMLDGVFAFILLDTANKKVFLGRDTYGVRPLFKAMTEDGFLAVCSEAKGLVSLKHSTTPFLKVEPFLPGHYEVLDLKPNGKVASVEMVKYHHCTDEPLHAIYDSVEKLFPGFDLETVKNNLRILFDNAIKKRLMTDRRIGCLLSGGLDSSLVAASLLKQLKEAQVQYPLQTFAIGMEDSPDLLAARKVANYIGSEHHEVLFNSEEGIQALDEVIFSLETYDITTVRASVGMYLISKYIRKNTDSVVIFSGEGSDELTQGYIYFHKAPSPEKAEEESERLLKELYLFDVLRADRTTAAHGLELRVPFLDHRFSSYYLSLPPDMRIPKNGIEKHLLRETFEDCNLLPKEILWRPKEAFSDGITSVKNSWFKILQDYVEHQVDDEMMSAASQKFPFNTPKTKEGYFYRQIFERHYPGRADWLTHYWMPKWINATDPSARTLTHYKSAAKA

[3] = biological target: T2, Asparagine synthetase [glutamine-hydrolyzing] (Mus musculus); test: Inhibition of asparagine synthetase in mouse L5178Y/AR cells at 1 mM; type: cell-based
[4] = biological target: T1, Asparagine synthetase [glutamine-hydrolyzing] (Rattus norvegicus); test: Competitive inhibition of rat asparagine synthetase using L-aspartic acid as substrate incubated 15 mins prior to substrate addition measured after 30 mins by double reciprocal plot analysis
Summary of the method: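 Partially purified rat Novikoff hepatoma ASase was preincubated with inhibitor in Tris at pH 8.0 for 15 min at 37 °C. L-glutamine was then added with L-aspartic acid varied at 0.25, 0.50, 1.0 and 2.0 mM final, plus ¹⁴C-aspartate (2×10⁶ dpm/tube, 206 mCi/mmol), and incubated 30 min at 37 °C. L-asparagine-¹⁴C was measured. Double-reciprocal plots were fitted by least-squares regression.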

[5] = biological target: T3, Asparagine synthetase [glutamine-hydrolyzing] (Homo sapiens) (UniProt P08243); test: Inhibition of asparagine synthetase in human KB cells at 1 mM; type: cell-based
T3 sequence (whole entry): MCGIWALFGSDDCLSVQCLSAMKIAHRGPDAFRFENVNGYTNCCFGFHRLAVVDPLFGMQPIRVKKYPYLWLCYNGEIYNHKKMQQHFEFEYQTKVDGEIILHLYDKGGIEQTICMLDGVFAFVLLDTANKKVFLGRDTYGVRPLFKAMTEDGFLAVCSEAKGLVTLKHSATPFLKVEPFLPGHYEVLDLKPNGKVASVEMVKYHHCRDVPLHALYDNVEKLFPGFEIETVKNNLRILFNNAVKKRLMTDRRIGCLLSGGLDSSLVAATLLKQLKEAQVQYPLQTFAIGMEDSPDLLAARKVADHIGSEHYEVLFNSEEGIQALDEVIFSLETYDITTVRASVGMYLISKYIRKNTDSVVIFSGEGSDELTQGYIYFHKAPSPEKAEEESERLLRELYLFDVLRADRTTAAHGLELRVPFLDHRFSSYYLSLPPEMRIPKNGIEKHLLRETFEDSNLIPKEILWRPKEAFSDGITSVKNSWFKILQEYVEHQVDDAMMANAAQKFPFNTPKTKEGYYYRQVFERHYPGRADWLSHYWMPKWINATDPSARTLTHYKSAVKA

[6] = biological target: T1, Asparagine synthetase [glutamine-hydrolyzing] (Rattus norvegicus); test: Inhibition of asparagine synthetase isolated from rat bearing Novikoff hepatoma cells using [14C]-L-aspartic acid as substrate at 1 mM incubated 15 mins prior to substrate addition measured after 30 mins; summary of the method: as §1
P388 = test: Antitumor activity against mouse P388 cells […] in mouse assessed as increase in life span; type: functional
Summary of the method: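 In vivo screen run by the National Cancer Institute Drug Research and Development Program in CDF₁ mice bearing P-388 lymphocytic leukemia, an asparaginase-resistant line. The read-out was increase in life span.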

SMILES	inhibition [1]	inhibition [2]	also measured
N[C@@H](CS(=O)(=O)NCc1ccc(S(=O)(=O)F)cc1)C(=O)O	29.5%	inactive	–
N[C@@H](CS(=O)(=O)NCCCl)C(=O)O	0%	–	inhibition [3]: inactive
N[C@@H](CC(=O)NO)C(=O)O	15.8%	–	inhibition [4]: inactive
NC(CC(=O)NO)C(=O)O (racemic)	–	–	inhibition [5]: 36%
N[C@@H](CS(N)(=O)=O)C(=O)O	25.8%	–	–
N[C@@H](CS(=O)(=O)NNC(=O)c1ccc(S(=O)(=O)F)cc1)C(=O)O	43.1%	inactive	–
N[C@@H](CS(=O)(=O)NO)C(=O)O	96.5%	81%	inhibition [6]: 77.6%; inhibition [4]: Active; inhibition [3]: 23%; Activity (P388): inactive
CCOC(=O)/C=C/C(=O)NNS(=O)(=O)C[C@H](N)C(=O)O	37.3%	inactive	Activity (P388): inactive
